The text below walks through data of publication PMC7814958 (Nuclear medicine and biology, 2020).

Data set [1] has as its target T1, ASCT-2 transporter (Homo sapiens, UniProt Q15758).
T1 sequence (Q15758 1-541): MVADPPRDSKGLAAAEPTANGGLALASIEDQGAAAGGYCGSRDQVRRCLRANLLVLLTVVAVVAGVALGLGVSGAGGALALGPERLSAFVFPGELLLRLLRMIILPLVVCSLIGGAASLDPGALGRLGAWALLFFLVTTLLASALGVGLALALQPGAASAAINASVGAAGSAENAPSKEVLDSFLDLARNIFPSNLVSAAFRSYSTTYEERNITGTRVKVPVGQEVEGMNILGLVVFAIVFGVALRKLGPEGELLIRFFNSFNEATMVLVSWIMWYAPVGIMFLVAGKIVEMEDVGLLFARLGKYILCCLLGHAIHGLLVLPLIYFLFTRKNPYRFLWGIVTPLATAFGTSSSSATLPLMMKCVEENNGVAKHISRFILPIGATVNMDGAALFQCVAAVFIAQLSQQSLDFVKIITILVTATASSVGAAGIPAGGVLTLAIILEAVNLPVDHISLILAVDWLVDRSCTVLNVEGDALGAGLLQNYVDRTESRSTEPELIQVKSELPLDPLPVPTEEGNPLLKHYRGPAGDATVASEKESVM
Nature of the data set: [3H]glutamine uptake concentration dependency. Type of data set: cell-based. As to conditions: for affinity towards the ASCT-2 transporter (in words): human PC-3 cell line. In a few lines:
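Human PC-3 cells kept in RPMI with 10% FCS, 1% L-glutamine and pen/strep, plated the prior day at 175,000 cells/mL. Washed twice in HEPES+ (pH 7.4), then 5 min at 37 °C with [3H]-L-glutamine (111 kBq/mL) over a 10–1200 μM glutamine stock series, ± unlabelled test compound. Ice-cold PBS+BSA stop, NaOH lysis, scintillation counting, BCA normalisation. Non-linear Michaelis-Menten fits; Ki from Km and Km,app at inhibitor concentration.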

The target in data set [2] is T2, ASCT-2 transporter (Rattus norvegicus, UniProt D3ZJ25).
T2 sequence (D3ZJ25 1-555): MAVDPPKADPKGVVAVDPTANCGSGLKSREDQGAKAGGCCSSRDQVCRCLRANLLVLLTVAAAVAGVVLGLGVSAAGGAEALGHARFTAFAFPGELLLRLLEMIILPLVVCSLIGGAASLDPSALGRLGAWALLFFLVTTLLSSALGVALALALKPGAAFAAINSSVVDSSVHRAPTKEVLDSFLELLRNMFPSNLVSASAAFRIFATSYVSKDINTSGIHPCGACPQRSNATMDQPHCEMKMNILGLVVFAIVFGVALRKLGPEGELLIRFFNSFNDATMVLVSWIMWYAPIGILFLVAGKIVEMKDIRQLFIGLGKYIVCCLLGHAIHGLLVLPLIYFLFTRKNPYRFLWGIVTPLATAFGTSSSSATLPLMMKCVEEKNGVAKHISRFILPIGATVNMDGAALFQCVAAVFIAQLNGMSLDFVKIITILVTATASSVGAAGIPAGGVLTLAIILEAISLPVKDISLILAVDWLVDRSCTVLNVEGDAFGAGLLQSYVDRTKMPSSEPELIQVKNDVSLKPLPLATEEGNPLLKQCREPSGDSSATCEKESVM
The data set can be described thus: [3H]glutamine uptake concentration dependency. The class given is cell-based. The conditions noted are these: for affinity towards the ASCT-2 transporter (in words): rat F98 cell line. In a few lines:
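Rat F98 cells grown in DMEM with 10% FCS, 1% L-glutamine and pen/strep, seeded the day before at 125,000 cells/mL. After two HEPES+ washes (pH 7.4), cells took up [3H]-L-glutamine (111 kBq/mL) for 5 min at 37 °C. Glutamine stocks spanned 10–1200 μM, ± non-radioactive test compound. Stopped on ice, NaOH lysis, scintillation counting, BCA protein correction. Ki from Michaelis-Menten Km versus Km,app.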

The next data set addresses T3, ASCT-2 (Homo sapiens, UniProt Q15758).
T3 sequence (Q15758 1-541): T1 sequence (Q15758 1-541)
Nature of the data set: Inhibition of [3H]-L-glutamine uptake in PC-3 cells. The conditions noted are these: 5 min, 37 °C, n=3. Type of data set: cell-based. In a few lines: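 PC-3 cells grown in RPMI with 10% FCS, 1% L-glutamine and pen/strep at 37 °C, 5% CO2, seeded at 175,000 cells/mL the day before. Washed twice in HEPES+ buffer (pH 7.4, 100 mM NaCl, 1 g/L BSA), then given [3H]-L-glutamine (111 kBq/mL) with unlabelled glutamine ± test compound. Stopped on ice with cold PBS+BSA, NaOH-lysed, scintillation-counted, BCA protein-corrected.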

The test system of data set [3] is ASCT-2 expressing wild-type HEK-293 cells. Nature of the data set: Inhibition of [3H]glutamine uptake in wild-type HEK-293 cell line. As to conditions: 50 μM glutamine; 5 min, 37 °C; n=3. The class given is cell-based. The procedure, abridged:
(§1)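 Wild-type or CRISPR-Cas9 SLC1A5-knockout HEK-293 cells grown in DMEM (10% FCS, 1% L-glutamine), seeded at 175,000 cells/mL on poly-D-lysine-coated wells the day before. Washed in HEPES+ (pH 7.4), then given 50 μM [3H]-L-glutamine/glutamine ± test compound. Stopped with ice-cold PBS+BSA, washed, lysed in 0.1 M NaOH, scintillation-counted, BCA protein-normalized. Knockout checked by flow cytometry.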

Data set [4] deals with SLC1A5 knock-out HEK-293 cell line. Nature of the data set: Inhibition of [3H]glutamine uptake in ASCT-2 knock-out HEK-293 cell line. Type of data set: cell-based. The conditions noted are these: 50 μM glutamine; 5 min, 37 °C; n=3. The procedure, abridged:
as §1

The next data set can be described thus: LogD7.4 determination. Type of data set: physicochemical. As to conditions: n=3. The procedure, abridged: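 1 MBq radiolabelled test compound added to PBS/n-octanol (1:1, V:V), vortexed and spun 10 min at 1100 g. Aliquots of each layer counted in a NaI(Tl) scintillation counter. LogD7.4 taken as log of octanol/PBS count ratio; n=3.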
The nature of data set [5]: In vitro stability in formulation. The conditions noted are these: 37 °C; analytical HPLC; no degradation products found. Type of data set: physicochemical. The procedure, abridged: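 Radiolabelled test compound held in its formulation at 37 °C for 30, 70, 120 and 180 min after radiosynthesis. Formulation was HPLC eluate (ethanol/10 mM ammonium acetate), diluted with PBS for the biphenyl analogue. At each point 7 MBq was run on analytical C18 HPLC with radio and UV (205 nm) detection at 1.0 mL/min. Runs were isocratic, ethanol/10 mM ammonium acetate 10:90 or 30:70.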

Another data set concerns PC-3 xenograft. The data set can be described thus: Dynamic microPET in PC-3 xenograft model. The class given is in vivo, mice. In a few lines:
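Male Swiss nu/nu mice (n=5) received 5 × 10^6 PC-3 cells with Matrigel in the right flank at 8 weeks and the left flank a week later; scanned seven weeks post-inoculation. Fasted ≥6 h, isoflurane anaesthesia, 18.5 MBq i.v. via tail vein. 1-h dynamic PET (1-min frames to 25 min, then 5-min), then CT. Manual tumor and leg-muscle ROIs; SUV decay- and syringe-corrected.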

A short description of data set [6]: Biodistribution study in PC-3 inoculated mice. The class given is in vivo. The procedure, abridged: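 PC-3 flank xenografts in male Swiss nu/nu mice, prepared as for imaging. Seven weeks post-inoculation, 5.0 MBq radiotracer given i.v. via lateral tail vein. Mice killed by cervical dislocation at 20 and 60 min p.i. (n=3 each). Blood drawn by cardiac puncture; organs dissected, rinsed with water, weighed and counted. Results as %ID/g ± SD.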

The conditions of data set [7]: reported for glutamine; cited from earlier work.
The mark [8] stands for this setting: Swiss nu/nu male mice, PC-3, i.v., 20 min, n=3.
The mark [9] stands for this setting: Swiss nu/nu male mice, PC-3, i.v., 60 min, n=3.

Several values for one entry are separate records, joined by “and”; a condition that tells them apart may be missing. Equal entries are not always repeated.

Broadly, the Ki is a dissociation constant, usually derived from enzyme kinetics or from competition with a known ligand. Low readings indicate tighter binding, high ones weaker binding. As to `N[C@@H](CCC(=O)Nc1ccc(-c2ccc(F)cc2)cc1)C(=O)O` [FBPG, N5-(4’-fluoro-[1,1’-biphenyl]-4-yl)glutamine], at ASCT-2 transporter [1], the Ki turned out to be 604 µM and the “affinity towards the ASCT-2 transporter (in words)” value is “low affinity”. Also, at ASCT-2 transporter [2], affinity was put at a Ki of 1420 µM and the “affinity towards the ASCT-2 transporter (in words)” value is given as “low affinity”. Further, the “relative uptake of [3H]-L-glutamine in presence of inhibitor compared to basal uptake” value on ASCT-2 is on record as 92 ± 1%. Moreover, the “relative uptake of [3H]glutamine in presence of inhibitor compared to basal uptake, Wild-type HEK-293” value in data set [3] is on record as 95 ± 6%. Moreover, the “relative uptake of [3H]glutamine in presence of inhibitor compared to basal uptake, ASCT-2 KO HEK-293” value in data set [4] is 58 ± 9%.
Consider `N[C@@H](CCC(=O)Nc1ccc(F)cc1)C(=O)O` [FPG, N5-(4-fluorophenyl)glutamine], for which, on ASCT-2 transporter [1], the Ki is 234 µM and the “affinity towards the ASCT-2 transporter (in words)” value is “moderate affinity”. In addition, on ASCT-2 transporter [2], affinity was put at a Ki of 850 µM and the “affinity towards the ASCT-2 transporter (in words)” value was “low affinity”. Further, the “relative uptake of [3H]-L-glutamine in presence of inhibitor compared to basal uptake” value at ASCT-2 is listed as 94 ± 9%. In data set [3], the “relative uptake of [3H]glutamine in presence of inhibitor compared to basal uptake, Wild-type HEK-293” value was found to be 96 ± 7%. In addition, the “relative uptake of [3H]glutamine in presence of inhibitor compared to basal uptake, ASCT-2 KO HEK-293” value in data set [4] amounted to 60 ± 7%.
As for `N[C@@H](CCC(=O)Nc1ccc(-c2ccc([18F])cc2)cc1)C(=O)O` [[^18F]FBPG, [^18F]fluorobiphenylglutamine], the “logD7.4 (octanol/PBS ratio at pH 7.4)” value in the data set “LogD7.4 determination” was 1.11 ± 0.01 and 1.11. In addition, the stability in formulation entry in [5] was “at least 3 hours”. Also, the “T/Mmean (mean tumor-to-muscle ratio)” value in the data set with PC-3 xenograft (PC-3 xenograft mice, 18.5 MBq i.v., leg muscle as reference) is 1.20 ± 0.15. The “SUVmean (mean standardized uptake value)” value with PC-3 xenograft (PC-3 xenograft mice, 18.5 MBq i.v., tumor ROI) came to 0.17 ± 0.04. For the same molecule, the “tumor uptake on PET (in words)” value in the data set on PC-3 xenograft (mice bearing PC-3 xenografts) is on record as “very low uptake”. The “bone uptake as indication of defluorination (in words)” value in data set [6] (PC-3 inoculated mice) is given as “No enhanced uptake in the bone”. In addition, in data set [6] (setting [8]), the “Bladder uptake %ID/g 20 min post-injection” value was 1.33 ± 0.77 %ID/g, the “Blood uptake %ID/g 20 min post-injection” value is 5.49 ± 0.74 %ID/g, the “Bone uptake %ID/g 20 min post-injection” value was found to be 0.95 ± 0.20 %ID/g and the “Brain uptake %ID/g 20 min post-injection” value came out at 0.67 ± 0.13 %ID/g. Also, in [6] (setting [8]), the “Fat uptake %ID/g 20 min post-injection” value is 0.92 ± 0.26 %ID/g, the “Heart uptake %ID/g 20 min post-injection” value is given as 2.03 ± 0.47 %ID/g, the “Kidney uptake %ID/g 20 min post-injection” value came out at 11.52 ± 3.91 %ID/g and the “Large intestine uptake %ID/g 20 min post-injection” value came to 0.39 ± 0.14 %ID/g. In [6] (setting [8]), the “Liver uptake %ID/g 20 min post-injection” value is given as 7.43 ± 1.80 %ID/g, the “Lung uptake %ID/g 20 min post-injection” value stood at 5.03 ± 1.14 %ID/g, the “Muscle uptake %ID/g 20 min post-injection” value stood at 0.45 ± 0.09 %ID/g and the “Prostate uptake %ID/g 20 min post-injection” value amounted to 2.13 ± 1.90 %ID/g. In data set [6] (setting [8]), the “Skin uptake %ID/g 20 min post-injection” value worked out at 0.79 ± 0.10 %ID/g, the “Small intestine uptake %ID/g 20 min post-injection” value is reported as 5.77 ± 5.82 %ID/g, the “Spleen uptake %ID/g 20 min post-injection” value came out at 3.11 ± 0.28 %ID/g and the “Stomach uptake %ID/g 20 min post-injection” value is recorded as 2.89 ± 1.72 %ID/g. Besides, in data set [6] (setting [8]), the “Tumor uptake %ID/g 20 min post-injection” value is given as 0.46 ± 0.09 %ID/g. Besides, in data set [6] (setting [9]), the “Bladder uptake %ID/g 60 min post-injection” value is 2.54 ± 1.47 %ID/g, the “Blood uptake %ID/g 60 min post-injection” value is 4.24 ± 0.85 %ID/g, the “Bone uptake %ID/g 60 min post-injection” value amounted to 0.67 ± 0.14 %ID/g and the “Brain uptake %ID/g 60 min post-injection” value is listed as 0.38 ± 0.03 %ID/g. Moreover, in data set [6] (setting [9]), the “Fat uptake %ID/g 60 min post-injection” value stood at 1.21 ± 1.05 %ID/g, the “Heart uptake %ID/g 60 min post-injection” value was determined as 1.50 ± 0.52 %ID/g, the “Kidney uptake %ID/g 60 min post-injection” value was 14.46 ± 1.71 %ID/g and the “Large intestine uptake %ID/g 60 min post-injection” value came to 0.53 ± 0.07 %ID/g. Moreover, in data set [6] (setting [9]), the “Liver uptake %ID/g 60 min post-injection” value is 4.44 ± 0.83 %ID/g, the “Lung uptake %ID/g 60 min post-injection” value is on record as 3.75 ± 0.43 %ID/g, the “Muscle uptake %ID/g 60 min post-injection” value came to 0.48 ± 0.28 %ID/g and the “Prostate uptake %ID/g 60 min post-injection” value turned out to be 2.60 ± 1.12 %ID/g. Besides, in [6] (setting [9]), the “Skin uptake %ID/g 60 min post-injection” value worked out at 0.57 ± 0.10 %ID/g, the “Small intestine uptake %ID/g 60 min post-injection” value was found to be 19.10 ± 4.83 %ID/g, the “Spleen uptake %ID/g 60 min post-injection” value stood at 2.07 ± 0.26 %ID/g and the “Stomach uptake %ID/g 60 min post-injection” value was 0.85 ± 0.01 %ID/g. In addition, the “Tumor uptake %ID/g 60 min post-injection” value in [6] (setting [9]) was 0.42 ± 0.09 %ID/g.
`NC(=O)CC[C@H](N)C(=O)O` [glutamine]: the logD7.4 in [7] is on record as −3.64.
